Measurements reported in PubChem BioAssay.
A number with no mark means an inactive call. Inconclusive results are not listed. Activity calls are given as the source filed them.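 Rule for the calls, unless noted: active = inhibition over a set limit, the all-compound mean plus 3 SD, in both replicate runs; inconclusive = over that limit in just one replicate run; inactive = at or under that limit in both runs.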

Legend:
[1] = OD615 S. cerevisiae growth inhibition, permissive medium, pilot counter-assay, permissive growth control for S. cerevisiae lifespan shortening project (AID 705;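 active = growth inhibition above 25% in both replicates, a cutoff set 3 SD above the mean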); conditions: OD615, 24 h, at 10 µM, hits give high values
In short: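 System: S. cerevisiae with engineered DeaD lifespan system / Measured by: absorbance (optical density) at 615 nm / Read-out: reduction in yeast growth (OD615) / Times: 4 h cell pre-growth, 24 h exposure at 30 °C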

[2] = Restrictive medium S. cerevisiae growth inhibition, OD615, pilot screen of yeast lifespan reduction project, restrictive growth control (AID 706;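 active = growth inhibition above a set limit, 3 SD over mean compound inhibition, in both replicates, cut at about 43% in these data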;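 note: modified DeaD lifespan yeast strain shifted to restrictive glucose medium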); conditions: OD615, 48 h, at 10 µM, hits give high values
In short: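 System: Engineered S. cerevisiae DeaD strain | Buffer or medium: Glucose-based CSMM-D restrictive medium | Schedule: 4 h pre-incubation, 48 h exposure at 30 °C | Technique: Optical density at 615 nm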

[3] = viability gain of MRP-1-high H69AR cells under doxorubicin, pilot screen, MRP-1 activator project, CellTiter-Glo, duplicate (AID 807;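 active = viability increase at or above a cutoff of the median across tested compounds plus 3 SD, cut at about 8.5% in these data, passing the limit was not always enough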;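 note: compound pretreatment 18-22 h then 72 h combined with doxorubicin; 0% = doxorubicin alone and 100% = vehicle without doxorubicin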); conditions: H69AR viability with doxorubicin, CellTiter-Glo luminescence; at 10 µM; hits give high values
[4] = growth suppression of beta-catenin knockout HCT116, pilot screen, human colon tumor cells (AID 823;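 active = cell viability at or below a set limit in both duplicate runs, the limit being the all-compound median minus 4 SD, cut at about 23% in these data, passing the limit was not always enough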;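 note: 0% = wells killed by 20 µM Hyamine and 100% = untreated DMSO cell wells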); conditions: CellTiter-Glo, 60 h, at 10 µM, hits give low values
[5] = growth suppression of PTEN-deleted HCT116, pilot screen, cell-based, HCT116 clonal line, CellTiter-Glo (AID 824;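 active = viability at or below 27.92% in each of two runs, the all-compound median minus 4 SD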;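 note: 0% = 20 µM Hyamine control and 100% = vehicle cell control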); conditions: 60 h, at 10 µM, hits give low values
[6] = inhibitors of the yeast RAM network, pilot screen, dse1pr::URA3 reporter, 5-FOA selection (AID 869);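 note: 0% = DMSO wells with no growth and 100% = 10 µM 1-NA-PP1 with full growth; RAM network block rescues cells from 5-FOA so hits raise OD615 growth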; conditions: S. cerevisiae dse1pr::URA3 5-FOA growth, OD615, 2 d; at 10 µM; hits give high values; strain carries analog-sensitive mutant Cbk1 kinase
[7] = RAM signaling pathway blockade in yeast – S. cerevisiae, Pdr1DBD-CYC8 efflux-inhibited sensitized strain, primary screen (AID 1298;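 active = RAM network inhibition above 8.4% in each of two replicates, 3 SD over the compound average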;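 note: 0% = DMSO untreated cells without growth and 100% = 10 µM 1-NA-PP1 full growth; higher means more yeast growth rescued from 5-FOA killing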); conditions: S. cerevisiae cbk1-as DSE1-URA3 strain, 5-FOA growth OD615, 2 d; at 50 µM; hits give high values

Compound | growth inhibition [1] [%] | growth inhibition [2] [%] | viability increase [3] [%] | viability [4] | viability [5] | inhibition [6] [%] | RAM network inhibition [7] [%]
CSc1oc(-c2ccc(F)cc2)nc1S(=O)(=O)c1ccccc1 | -2.16 | 0.385 | -1.13 | 97.2% | 93.7% | 0.585 | 4.67
COc1cc(C(=O)Oc2c(CN3CCOCC3)cc(Cl)c3cccnc23)cc(OC)c1OC | -8.94 | -33.1 | -8.41 | 6.72% (active) | 4.81% (active) | 1.09 | 0.27
Cc1nc2ccc(S(=O)(=O)NC(C(=O)NCc3ccco3)C(C)C)cc2s1 (configuration not stated) | -6.93 | -0.665 | -2.43 | 101% | 101% | 0.895 | -0.06
O=C(c1cnccn1)N(c1ccccc1)C1(C(=O)NC2CCCCC2)CCCCC1 | -6.44 | -1.08 | -0.6 | 96.9% | 90.7% | 1.06 | 1.62
O=C(c1cccc(S(=O)(=O)N2CCOCC2)c1)N1CCOCC1 | -3.56 | -5.11 | -0.71 | 101% | 97.9% | 0.835 | 1.18
Cc1ccc(C(=O)CSc2nnc(-c3cccs3)n2C)o1 | 1.85 | 28.1 | -3.5 | 108% | 108% | 0.5 | 3.7
CC(C)C(C(=O)NC(C)(C)C)N1C(=O)c2ccccc2C1=O (configuration not stated) | -7.04 | 0.73 | 0.34 | 101% | 101% | -0.63 | 12.4
O=C(Cn1cnc2c(nnn2-c2ccccc2)c1=O)NCC1CCCO1 (configuration not stated) | -6.44 | 8.14 | -2.94 | 100% | 94.3% | 1.41 | 1.65
O=C(CC12CC3CC(CC(C3)C1)C2)N1CCOCC1 | 6.71 | 1.68 | -0.17 | 102% | 102% | 1.39 | 7.72
CC1CCN(CC(O)COc2ccc(F)cc2)CC1 (configuration not stated) | -19.2 | -16.5 | -0.7 | 96.4% | 99.5% | 0.515 | 2.56
CCc1ccccc1S(=O)(=O)Cc1ccc(C(=O)NC(C)C)o1 | -2.43 | -2.4 | -1.52 | 107% | 97.6% | 1.24 | 3.36
Cc1ccc(-c2nnc(N3CCCCC3)c3ccccc23)cc1S(=O)(=O)N1CCN(C)CC1 | -1.95 | -1.92 | -5.28 | 48% | 60.2% | 0.285 | -2.14
COc1cc(OC)c(C2N(c3ccc(Cl)cc3)C(=O)C3CCCN32)cc1OC (configuration not stated) | -2.8 | -2.08 | -2.63 | 105% | 96.7% | 2.59 | 3.82
Cc1cc(NC(=O)COn2nnc3ccc(Cl)cc32)no1 | -6.7 | 1.51 | 1.22 | 94.3% | 91.2% | 0.535 | 2.19
O=C(O)CC1C(=O)NCCN1Cc1ccc(F)c(F)c1 (configuration not stated) | -11.2 | 3.21 | -1.31 | 99.4% | 88.2% | 3.32 | -0.21
O=C(NCCN1CCOCC1)c1ccc2c(c1)ncn2C1CCCC1 | -10 | 5.44 | -0.55 | 106% | 105% | 1.44 | 4.43
CC1CCN(C(=O)c2ccc(NC(=O)C3CCCO3)cc2)CC1 (configuration not stated) | -31.4 | -18.3 | -0.41 | 96.4% | 94.3% | 1.26 | 3.59
COc1ccc(S(=O)(=O)N2CCCC2C(=O)Nc2ccc(C(C)=O)cc2)cc1 (configuration not stated) | -19.4 | -11 | -0.66 | 97.6% | 95.8% | 2.13 | 1.47

Compound | growth inhibition [1] [%] | growth inhibition [2] [%] | viability increase [3] [%] | viability [4] | viability [5] | inhibition [6] [%] | RAM network inhibition [7] [%]
CCCN(CCC(=O)Nc1ccccc1F)CC1CC1 | -12.8 | -18.1 | -1.44 | 99.1% | 95.3% | 0.64 | -0.31
Cc1ccc(C2CC(c3cccc(Br)c3)n3nc(N)nc3N2)cc1 (configuration not stated) | 0.285 | 22.3 | -1.6 | 68.2% | 67.2% | 1.82 | 5.91
CCOC(=O)C1=C(C)Nc2nc(SCc3cccnc3)nn2C1c1ccc(OC)cc1 (configuration not stated) | -6.41 | 2.46 | -2.64 | 98.7% | 89% | 0.58 | 4.49
O=C1C2CCCN2C(c2ccc(F)c(F)c2)N1c1cccc(Cl)c1 (configuration not stated) | 3.17 | -1.67 | -0.86 | 101% | 100% | 0.745 | 5.42
CCCCOC(=O)c1ccc(NC(=O)CSCc2n[nH]c(=O)[nH]2)cc1 | -1.44 | -3.24 | 0.11 | 98.3% | 102% | 0.475 | 1.48
O=C1CCC(=O)N1CNc1cccnc1 | -7.25 | -12.2 | -0.41 | 95.3% | 103% | 0.34 | 5.5
Cc1sc2nc(SCC(=O)OC(C)C)n(C)c(=O)c2c1C | -2.81 | 31.4 | -1.84 | 105% | 94.8% | 2.59 | 2.75
CC(=O)NCCc1cc2ccc(C)c(C)c2[nH]c1=O | -14.9 | -18.7 | -1.53 | 103% | 97% | 1.05 | 0.37
CC(C)N(C(=O)CN(C#N)c1nc(N(C)C)nc(N(C)C)n1)c1ccccc1 | -16.1 | -7.49 | -2.51 | 100% | 106% | 2.33 | 4.46
O=C(Nc1ccon1)c1cccc(C(F)(F)F)c1 | -9.21 | -5.36 | 2.41 | 104% | 101% | 0.075 | 0.62
CCOC(=O)N1CCC(c2cc(=O)n3[nH]c(-c4ccccc4)cc3n2)CC1 | 2.9 | -2.34 | -1.16 | 102% | 95.3% | 3.11 | 9.15
O=C(CCS(=O)(=O)c1cccc2nonc12)NCCc1ccccc1 | -9.93 | -23.2 | -3.1 | 103% | 99.1% | 4.24 | 5.03
CCOC(=O)N1CCN(C(=O)c2cc3c(-c4ccc(Cl)cc4)nn(C)c3s2)CC1 | -5.13 | 4.77 | -6.02 | 55.8% | 49.2% | 0.47 | 1.8
CCOc1ccccc1C(=O)Nc1nnc(C(C)C)s1 | 3 | -2.61 | -4.41 | 98.1% | 91.5% | 0.55 | 2.24
COc1ccc(Cn2nnc3c(=O)[nH]c(C(=O)NCCc4ccc(F)cc4)nc32)cc1OC | -3.32 | -2.82 | -0.55 | 114% | 100% | 2.69 | 0.97
CCCOc1ccc(NC(=O)c2c(-c3ccccc3)noc2C)cc1 | -3.83 | -7.54 | -1.84 | 103% | 90.5% | 1.34 | 2.96
O=C(COC(=O)c1ccccc1Oc1ccccc1)NCc1ccco1 | -7.67 | -3.48 | -6.02 | 61.6% | 67.1% | 2.41 | 2.24
CCN1CCN(Cc2nc3c(c(=O)n(C)c(=O)n3C)n2Cc2ccc(Cl)cc2Cl)CC1 | -9.72 | -16.2 | -3.62 | 99.1% | 98.8% | 0.615 | 1.52
